By IC50 is commonly meant the point on the concentration scale where inhibition reaches its midpoint.

Values after ≈ are worked out from the molar mass of the structure shown.

This note sets out measurements from ChEMBL document CHEMBL1155724, “Novel cytotoxic annonaceous acetogenins from Annona muricata” (J Nat Prod, 2001).

A short description of experiment [1]: Cytotoxicity against human HepG2(2.2.15) cells after 12 days by methylene blue colorimetric method. The following applies: HepG2 2.2.15, 288 h. It counts as functional, cell-based. The gist of the method:
(§1)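 Hep G2 and HBV-transfected Hep G2 (Hep 2,2,15) cells were grown in RPMI 1640 or DMEM with 10% FCS, 100 units/mL penicillin and 100 µg/mL streptomycin, at 37 °C in humidified 5% CO2. Viability was measured by methylene blue staining, read at 592 nm. IC50 is the concentration giving 50% lower absorbance than drug-free controls.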

Another experiment relates to HepG2. The experiment can be described thus: Cytotoxicity against human HepG2 cells after 12 days by methylene blue colorimetric method. It counts as functional, cell-based. Particulars: HepG2, 288 h. The gist of the method:
as §1

Regarding `CCCCCCCCCCCCC(O)C(O)CCC(O)C1CCC(CCCCCCC[C@@H](O)CC2=C[C@H](C)OC2=O)O1` (mixture of isomers) [MURICATETROCIN A/B], the values for the IC50 (in experiment [1]; with HepG2) were 0.00483 µg/mL and 0.0495 µg/mL, respectively.
Take `CCCCCCCCCCCC[C@@H](O)[C@H]1CC[C@H]([C@H](O)CCCC[C@H](O)CCCCCCCC2=C[C@H](C)OC2=O)O1` [COROSSOLINE]: the IC50 in experiment [1] was determined as 0.234 µg/mL (≈ 0.403 µM); with HepG2, 0.353 µg/mL (≈ 0.608 µM).
With `CCCCCCCC(O)C(O)CC[C@H](O)[C@@H]1CC[C@@H](CCCCCCCCCC[C@@H](O)CC2=C[C@H](C)OC2=O)O1` (stereo partly specified) [MURICIN D], the IC50 worked out at 0.048 µg/mL (≈ 0.0844 µM) in experiment [1] and 0.00066 µg/mL (≈ 0.00116 µM) with HepG2.
In the same order, the values of `CCCCCCCCCCCC[C@@H](O)[C@H]1CC[C@@H]([C@@H](O)CCCCC(=O)CCCCCCCC2=C[C@H](C)OC2=O)O1` [COROSSOLONE] are 0.284 µg/mL (≈ 0.491 µM) and 0.48 µg/mL (≈ 0.829 µM).
In experiment [1], `CCCCCC(O)C(O)CCCCCC[C@H](O)[C@@H]1CC[C@H](CCCCCCCCCC[C@H](O)CC2=C[C@H](C)OC2=O)O1` (stereo partly specified) [MURICIN B] had an IC50 of 0.00429 µg/mL (≈ 0.00719 µM).
In the case of `CCCCCCCCCCCCCC[C@@H](O)[C@H]1CC[C@H]([C@H](O)CC[C@H](O)CCCCCCCC2=C[C@H](C)OC2=O)O1` [LONGIFOLICIN], the IC50 is 0.0049 µg/mL (≈ 0.00844 µM) in experiment [1] and 0.000404 µg/mL (≈ 0.000695 µM) with HepG2.
As for `COc1cccc2c1C(=O)c1c(O)c3c(c(O)c1C2=O)C[C@@](O)(C(=O)CO)C[C@@H]3O[C@H]1C[C@H](N)[C@H](O)[C@H](C)O1` [DOXORUBICIN], the IC50 in experiment [1] was 0.45 µg/mL (≈ 0.828 µM).
On the same count and under the same terms, to `CCCCCCCC(O)C(O)CC[C@H](O)[C@@H]1CC[C@H](CCCCCCCCCCCC[C@@H](O)CC2=C[C@H](C)OC2=O)O1` (stereo partly specified) [MURICIN C] belongs 0.00387 µg/mL (≈ 0.00648 µM).
Compound `CCCCCC(O)C(O)CCCCCC[C@@H](O)[C@H]1CC[C@H](CCCCCCCCCC[C@@H](O)CC2=C[C@H](C)OC2=O)O1` (stereo partly specified) [MURICIN A] came in with an IC50 in experiment [1] of 0.00513 µg/mL (≈ 0.00859 µM). The IC50 values of the last two compounds are within 1.5-fold of each other.
In the case of `CCCCC(O)C(O)C/C=C\CC[C@H](O)[C@@H]1CC[C@@H](CCCCCCCCCCCC[C@@H](O)CC2=C[C@H](C)OC2=O)O1` (stereo partly specified) [MURICIN F], the IC50 in experiment [1] was 0.00386 µg/mL (≈ 0.00649 µM); with HepG2, 0.0428 µg/mL (≈ 0.0719 µM).
